Measured values from ChEMBL document CHEMBL1153787, “Unsaturated dideoxy fluoro-ketopyranosyl nucleosides as new cytostatic agents: a convenient synthesis of 2,6-dideoxy-3-fluoro-4-keto-beta-D-glucopyranosyl analogues of uracil, 5-fluorouracil, thymine, N4-benzoyl cytosine and N6-benzoyl adenine” (Eur J Med Chem, 2009).

Experiments:
[1] = Cytotoxicity against human Molt4/C8 cells; type: functional, cell-based; conditions: MOLT-4
Method in brief: (§1)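 Proliferation of suspension tumour cells (murine L1210 and FM3A, human Molt4/C8 and CEM) was measured. IC50 is the compound concentration that inhibits cell proliferation by 50%.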

[2] = Cytotoxicity against MDCK cells assessed as reduction of cell viability by MTS dye staining; type: cell-based, Canis lupus familiaris; conditions: dog
Method in brief: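 MDCK cell viability read by colorimetric formazan-based MTS dye staining. CC50 is the compound concentration that reduces cell viability by 50%.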

[3] = Cytotoxicity against human HEL cells assessed as induction of microscopically visible alteration in cell morphology; type: cell-based; conditions: read-out: MIC
Method in brief: (§2)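 HEL, Vero and HeLa cell cultures were examined under the microscope for changes in cell morphology. MIC is the compound concentration that causes a microscopically visible alteration of cell morphology.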

HeLa = experiment: Cytotoxicity against human HeLa cells assessed as induction of microscopically visible alteration in cell morphology; type: functional; conditions: read-out: MIC; method in brief: as §2
L1210 [4] = experiment: Cytotoxicity against mouse L1210 cells; type: functional, cell-based; method in brief: as §1
CCRF-CEM [5] = experiment: Cytotoxicity against human CEM cells; type: functional, cell-based; method in brief: as §1
[6] = Cytotoxicity against african green monkey Vero cells assessed as induction of microscopically visible alteration in cell morphology; type: cell-based; conditions: chlorocebus sabaeus, read-out: MIC; method in brief: as §2
FM3A = experiment: Cytotoxicity against mouse FM3A cells; type: functional, cell-based; method in brief: as §1
CCRF-CEM [7] = experiment: Cytotoxicity against human CEM cells assessed as inhibition of [3H]Leu incorporation into macromolecules; type: functional
Method in brief: (§3)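 L1210 and CEM cells were given radiolabelled [3H]dThd (DNA), [3H]Urd (RNA) or [3H]Leu (protein). Label incorporated into methanol-insoluble material was measured. IC50 is the concentration that inhibits precursor incorporation by 50%.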

CCRF-CEM [8] = experiment: Cytotoxicity against human CEM cells assessed as inhibition of [3H]Urd incorporation into macromolecules; type: functional; method in brief: as §3
L1210 [9] = experiment: Cytotoxicity against mouse L1210 cells assessed as inhibition of [3H]Urd incorporation into macromolecules; type: functional; method in brief: as §3
CCRF-CEM [10] = experiment: Cytotoxicity against human CEM cells assessed as inhibition of [3H]dThd incorporation into macromolecules; type: functional; method in brief: as §3
L1210 [11] = experiment: Cytotoxicity against mouse L1210 cells assessed as inhibition of [3H]dThd incorporation into macromolecules; type: functional; method in brief: as §3
L1210 [12] = experiment: Cytotoxicity against mouse L1210 cells assessed as inhibition of [3H]Leu incorporation into macromolecules; type: functional; method in brief: as §3

| Structure (SMILES) | IC50 [1] [µM] | CC50 [2] [µM] | MCC [3] [µM] | minimum cytotoxic concentration (MCC) (HeLa) [µM] | IC50 (L1210 [4]) [µM] | IC50 (CCRF-CEM [5]) [µM] | MCC [6] [µM] | IC50 (FM3A) [µM] | IC50 (CCRF-CEM [7]) [µM] | IC50 (CCRF-CEM [8]) [µM] | IC50 (L1210 [9]) [µM] | IC50 (CCRF-CEM [10]) [µM] | IC50 (L1210 [11]) [µM] | IC50 (L1210 [12]) [µM] |
| --- | --- | --- | --- | --- | --- | --- | --- | --- | --- | --- | --- | --- | --- | --- |
| C[C@H]1O[C@@H](n2cnc3c(NC(=O)c4ccccc4)ncnc32)C=C(F)C1=O | 5 | 12 | 20 | 20 | 2.4 | 4.3 | 20 | 6 | – | – | – | – | – | – |
| C[C@H]1O[C@@H](n2ccc(NC(=O)c3ccccc3)nc2=O)C=C(F)C1=O | 1.6 | 8.2 | 20 | 20 | 1.4 | 1.7 | 20 | 11.9 | 7.9 | 12 | 10 | 11 | 12 | 12 |
| C[C@H]1O[C@@H](n2ccc(=O)[nH]c2=O)C=C(F)C1=O | 2.5 | 0.6 | 20 | 20 | 2.9 | 2.2 | 20 | 16 | – | – | – | – | – | – |
| Cc1cn([C@H]2C=C(F)C(=O)[C@@H](C)O2)c(=O)[nH]c1=O | 2.5 | 0.7 | 20 | 20 | 2.8 | 2.6 | 20 | 10 | – | – | – | – | – | – |
| C[C@H]1O[C@@H](n2cc(F)c(=O)[nH]c2=O)C=C(F)C1=O | 3.3 | 0.6 | 20 | 20 | 0.82 | 3.7 | 20 | 0.49 | – | – | – | – | – | – |
